Variants at the floor of the assay were thinned out. Some results are limits rather than exact numbers.

First the molecules themselves.
B1: tRNA (parent)
chain: GUUCCGUUGGCGUAAUGGUAACGCGUCUCCCUCCUAAGGAGAAGACUGCGGGUUCGAGUCCCGUACGGAACG

In this data set the parent is B1. Nature of the data set: yeast fitness relative to wild type (ratio to wild type); higher = fitter; tRNA-Arg(CCU), competitive growth, 37 C, YPD. The method, boiled down:
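Start and end populations of a pooled competition were compared by 100-nucleotide paired-end sequencing of gene amplicons. The Saccharomyces cerevisiae strains carried tRNA-Arg(CCU) gene variants at the native genomic locus, synthesised with a 3% per-site mutation rate at 69 sites, and competed in YPD at 37°C for 24 hours in six parallel replicates. Darwinian fitness relative to wild type was based on the change in genotype frequencies. Genotypes required ≥ 100 starting reads, and estimates < 0.5 were set to 0.5.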
G44C A45U U53C: the yeast fitness came out at 0.605.

Regarding G44A G58A, the yeast fitness came out at 0.955.

Regarding G44A G58C, the yeast fitness was 0.911.

For A43C G44A, the yeast fitness is 1.01.

On to A43C A45U, for which the yeast fitness is 0.973.

Take A43C A45G: the yeast fitness was determined as 1.02.

Regarding A43G A45G C55U G68A, the yeast fitness was not above 0.5.

Consider A43U C49G C61U, for which the yeast fitness is not above 0.5.

As for A43C G63C, the yeast fitness is 0.692.

As for A43C G63A, the yeast fitness worked out at 0.929.

Turning to A42U A45U C60U A65C, the yeast fitness is not above 0.5.

As to A43G C61U, the yeast fitness worked out at 0.887.

Turning to G44C G63C G68A, the yeast fitness was not above 0.5.

In the case of A42U A57G G58A A70U, the yeast fitness is not above 0.5.

A43G U59G: the yeast fitness worked out at 0.842.

Take A43G U59C: the yeast fitness came to 0.863.

For A45G A57C, the yeast fitness is 0.668.

For the variant A43U G67C, the yeast fitness was determined as 0.778.

A43U G67A: the yeast fitness came to 0.79.

In the case of A43U G67U, the yeast fitness came out at 0.87.

For A45G A69U, the yeast fitness stood at 1.01.

Turning to A45G A69C, the yeast fitness is 0.912.

For the variant G44U G52A C55G A69U, the yeast fitness is not above 0.5.

With A43U C49A, the yeast fitness is 0.756.

As for A43U C49U, the yeast fitness came out at 1.09.

For the variant A43G A65C, the yeast fitness turned out to be 0.79.

Take A43G A45G C55U: the yeast fitness is not above 0.5.

For the variant A45C G51A C55A, the yeast fitness amounted to 0.516.

Regarding A43U G56A A70U, the yeast fitness stood at 0.948.

Regarding A43G G63A, the yeast fitness amounted to 0.745.

As for A43U G48C C60A U64A, the yeast fitness was not above 0.5.

For A43U C60G C61U, the yeast fitness is not above 0.5.

Take A43U G51A C55U: the yeast fitness was not above 0.5.

Take G44A C55U A69C: the yeast fitness worked out at 0.585.

Take A45G C46G: the yeast fitness turned out to be 0.87.

On to A43U G48A U64C, for which the yeast fitness came out at 0.751.

Regarding A43U C60G C66U, the yeast fitness was 0.534.

A42U C66U: the yeast fitness is 0.793.

As for G44C G50C A70C, the yeast fitness was determined as 0.573.

A45C G58A C62U A69C: the yeast fitness is 0.59.

Turning to A45C G50A A57G, the yeast fitness amounted to 0.665.

In the case of A43C A57U, the yeast fitness came to 0.678.

Regarding A43G U64A A69U, the yeast fitness stood at 0.648.

Turning to A45G A65G A70C, the yeast fitness came to 0.666.

Consider A42U C55U C66U, for which the yeast fitness was not above 0.5.

With A43U C60U G67C, the yeast fitness is 0.636.

On to A45C A57U A65C, for which the yeast fitness is 0.617.

Regarding A45C C46G C49A A69U, the yeast fitness is not above 0.5.

Turning to A43G C46U, the yeast fitness is 0.92.

On to G44A C66G, for which the yeast fitness was 0.641.

As to A43U C60G, the yeast fitness was found to be 0.655.

For A42U G51C C62U C66U, the yeast fitness is 0.708.

Regarding A43U A45G C55G, the yeast fitness was not above 0.5.

For the variant A45C U47A C66U, the yeast fitness is 0.595.

Consider G44A A45U, for which the yeast fitness is 0.885.

Consider A42U A43U A57G, for which the yeast fitness came to 0.534.

Consider A43U U64C, for which the yeast fitness is 1.02.

As for A43U A57C, the yeast fitness turned out to be 0.726.

Take A42U G63U: the yeast fitness came out at 0.701.

With A42U G63A, the yeast fitness was found to be 0.868.

On to G44A A45C C49U C61G, for which the yeast fitness is not above 0.5.

With A43G G48C, the yeast fitness was found to be 0.829.

For A45C U47C C49U, the yeast fitness was 0.806.

For A45C U54G, the yeast fitness was determined as 0.605.

In the case of A42U C61U C62U, the yeast fitness is 0.612.

Regarding G44A U54C, the yeast fitness is 0.723.

Consider A43C C55A A57C, for which the yeast fitness is not above 0.5.

On to A43U A57C G58A, for which the yeast fitness is not above 0.5.

For the variant A43G G58A A65C C66U, the yeast fitness is not above 0.5.

Consider A42U U59C U64A, for which the yeast fitness is not above 0.5.

For the variant A43G A45C C46U, the yeast fitness is 0.578.

Turning to A43U U59A, the yeast fitness is 0.807.

Regarding A43U G48A, the yeast fitness is 1.01.

For the variant A43U G48U, the yeast fitness was 0.77.

A43U G48C C55U: the yeast fitness was not above 0.5.

Regarding A43C G52A A70U, the yeast fitness is not above 0.5.

Regarding A43G G58U, the yeast fitness was determined as 0.707.

With A43G G67C, the yeast fitness is 0.872.

A43U G48C U54C C60A U64A: the yeast fitness is not above 0.5.

For the variant G44C G63C, the yeast fitness is 0.623.

With A43C G52C C55U A69C, the yeast fitness was not above 0.5.

With A45C G48C A69U, the yeast fitness worked out at 0.675.

A43C C55U C66G: the yeast fitness was not above 0.5.

In the case of A45G C49A, the yeast fitness stood at 0.609.

Regarding A43G U64G, the yeast fitness was 0.64.

As for A43U G48A C61G, the yeast fitness was not above 0.5.

For the variant A45G A70U, the yeast fitness was 0.913.

Consider A45G A70G, for which the yeast fitness worked out at 1.19.

Turning to A42U G50C U53A, the yeast fitness is not above 0.5.

Turning to A43G A45U G63A, the yeast fitness worked out at 0.613.

With A42U C61U A70C, the yeast fitness was found to be 0.709.

As to A45C G50A A65U, the yeast fitness is 0.643.

For the variant G44U A70C, the yeast fitness turned out to be 0.813.

As to A45C G48A G67A, the yeast fitness was determined as 0.829.

As for A43G U47C, the yeast fitness was determined as 1.04.

With A43G U47A, the yeast fitness is 0.88.

In the case of A43G A70U, the yeast fitness was found to be 1.01.

With A43G A70C, the yeast fitness was determined as 1.02.

With A43G A70G, the yeast fitness came out at 0.977.

Regarding A43G C55A, the yeast fitness is 0.599.

For A43G C55U, the yeast fitness was found to be 0.711.

For A43U G48A U53A, the yeast fitness was determined as 0.506.

As for A43C G50A G67A, the yeast fitness is not above 0.5.

A43G G51C: the yeast fitness was determined as 0.56.

For the variant G44A C55U U64A A69C, the yeast fitness is not above 0.5.

Consider A42G U54G, for which the yeast fitness came out at 0.562.

For the variant A45C U59C A70C, the yeast fitness was 0.741.

With A43G A45U C46U, the yeast fitness was 0.604.

A43G U47C C62U: the yeast fitness stood at 0.644.

Take A42U C62G: the yeast fitness stood at 0.596.

As to A42U C62U, the yeast fitness stood at 0.991.

Regarding G44A A69U, the yeast fitness is 1.06.

Turning to A43U G58C, the yeast fitness came to 0.892.

A42U: the yeast fitness came to 0.978.

In the case of G44A, the yeast fitness was determined as 0.982.

For the variant G44C, the yeast fitness is 0.985.

For the variant G44U, the yeast fitness turned out to be 1.01.

A43U C55A: the yeast fitness turned out to be 0.613.

Regarding A43U C55U, the yeast fitness was found to be 0.768.

Take A45C A57U C60U A65C: the yeast fitness was not above 0.5.

With A42U G52A C62U, the yeast fitness amounted to 0.754.

Regarding A45C A57C G58C, the yeast fitness was determined as 0.602.

Regarding A45C C46G G51C, the yeast fitness amounted to 0.546.

Take A43G U53G C55A G56C A57G G58A U59G C60U A65C: the yeast fitness is not above 0.5.

A45G A65G: the yeast fitness worked out at 1.04.

Consider A43G C60A C66G, for which the yeast fitness is not above 0.5.

Consider A45C C60A, for which the yeast fitness came out at 0.62.

Consider A43G G51C U54A A57C, for which the yeast fitness was not above 0.5.

As for A43G U53C, the yeast fitness is 0.84.

Consider A43C C62U, for which the yeast fitness was found to be 0.93.

For A43C G52A A69U, the yeast fitness was 0.508.

Regarding A43G C49U U54C, the yeast fitness was determined as 0.522.

As to G44A C46U G58A, the yeast fitness is 0.687.

In the case of G44C G50C U54G C61G, the yeast fitness was 0.568.

As to A43U G68A, the yeast fitness came to 0.669.

Turning to A43U G68C, the yeast fitness turned out to be 0.815.

For the variant A43U G63A, the yeast fitness was found to be 0.895.

In the case of A43C G68C, the yeast fitness was 0.72.

A42U G52A: the yeast fitness stood at 0.808.

In the case of A45G C46G U54G A70C, the yeast fitness is not above 0.5.

Regarding A43C C62A G63A C66G A69G, the yeast fitness is not above 0.5.

Turning to A43C C61A, the yeast fitness amounted to 0.776.

In the case of A43C C61U, the yeast fitness came to 0.956.

Consider G44C G67C, for which the yeast fitness is 0.823.

For the variant G44C C66U A70C, the yeast fitness is 0.88.

Turning to A42U C61U, the yeast fitness came out at 0.827.

In the case of A45C A69U, the yeast fitness was determined as 0.959.

As for G44C G56C, the yeast fitness was determined as 0.58.

Turning to A43G U47A U53A, the yeast fitness is not above 0.5.

A43G G56A: the yeast fitness worked out at 0.86.

In the case of A45C C49U G63A, the yeast fitness amounted to 0.74.

A43C U54C: the yeast fitness turned out to be 0.876.

With A42U C49U G51A, the yeast fitness turned out to be 0.665.

As to G44C C60A C66U, the yeast fitness was not above 0.5.

For the variant G44A U64G, the yeast fitness turned out to be 0.694.

In the case of A43C C49G, the yeast fitness is 0.639.

Take A43C C49A: the yeast fitness was 0.631.

With G44C G56A C66U, the yeast fitness stood at 0.634.

Consider G44C C66U, for which the yeast fitness was determined as 0.692.

As for A43U C46G, the yeast fitness is 0.829.

A43U C46A: the yeast fitness is 0.98.

For the variant A45C C60A C66U, the yeast fitness is not above 0.5.

For A42U U54A G58C, the yeast fitness is 0.599.

As for G44A A65C, the yeast fitness was determined as 1.05.

For G44A A65U, the yeast fitness was 0.816.

As for A42U A43C C49G A65C, the yeast fitness is not above 0.5.

Consider A43U G48A C61G A70C, for which the yeast fitness was not above 0.5.

The values above are taken from the RNAGym collection of RNA variant scans (doi:10.1126/science.aae0568).
